The results in this text go back to ChEMBL document CHEMBL4354867, “Validation and Characterization of Five Distinct Novel Inhibitors of Human Cytomegalovirus” (J Med Chem, 2020).

As a reminder, the EC50 is the midpoint of the concentration-response curve. For orientation: CC50 means the concentration at which the toxic effect on the cells reaches its halfway point.

The subject of data set [1] is Human betaherpesvirus 5. Nature of the data set: Antiviral activity against HCMV Towne infected in human HFF cells assessed as reduction in plaque formation treated with compound following viral infection at MOI of 1 PFU/cell and measured at 10 days post-infection in presence of letermovir by crystal violet staining based assay. The format is functional, organism-based. The settings on record: Human betaherpesvirus 5, strain Towne, 240 h.

Data set [2] has as its system Human betaherpesvirus 5. Nature of the data set: Antiviral activity against pp28-luciferase expressing HCMV Towne infected in human HFF cells assessed as reduction in viral replication treated with compound at 24 hrs post viral infection at MOI of 1 PFU/cell and measured after 3 days by luciferase reporter gene assay. The settings on record: strain Towne. In kind it is functional, organism-based. In outline:
(§1)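 Time-of-addition in HFFs infected with HCMV Towne (MOI 1). Add-on: compound added at 0, 6, 24 or 48 hpi. Removal: compound added right after infection and washed out after 0, 6, 24 or 48 h. Luciferase read at 72 hpi.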
A general note: A reporter such as luciferase makes a cellular process visible.

Data set [3] in a line: Antiviral activity against Mouse Cytomegalovirus Smith (ATCC VR-1399) infected in mouse MEF cells assessed as reduction in plaque formation measured after 3 days by crystal violet staining based assay. In kind it is functional, cell-based, Murine cytomegalovirus (strain Smith). The settings on record: Murid betaherpesvirus 1, ATCC VR-1399, MEF, 72 h; read-out: EC50. In outline: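 Plaque reduction with MCMV Smith in mouse embryonic fibroblasts, with compound in a carboxymethylcellulose overlay. Assay ended at 3 days and plaques counted after crystal violet staining.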

Data set [4] deals with Human betaherpesvirus 5. Nature of the data set: Antiviral activity against HCMV Towne infected in human HFF cells assessed as reduction in viral DNA yields in the supernatant at 3 uM treated with compound following viral infection at MOI of 0.1 PFU/cell by US17 real time PCR analysis. In kind it is functional, organism-based. The settings on record: strain Towne. Put shortly: (§2)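 At set time points supernatants were harvested and cells lysed for DNA. Cell-associated viral DNA and supernatant viral DNA quantified by real-time PCR targeting a 151-bp conserved US17 region.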
A general note: Real-time PCR tracks product formation cycle by cycle.

The test system of data set [5] is Human betaherpesvirus 5. Nature of the data set: Antiviral activity against pp28-luciferase expressing HCMV Towne infected in human HFF cells assessed as reduction in viral replication treated with compound immediately after viral infection at MOI of 1 PFU/cell followed by compound washout after 6 hrs and measured after 3 days by luciferase reporter gene assay. In kind it is functional. The settings on record: strain Towne. Put shortly: as §1

Data set [6] concerns Human betaherpesvirus 5. Nature of the data set: Inhibition of viral protein expression in HCMV Towne infected in human HFF cells assessed as reduction in IE2 expression at 1 to 10 uM treated with compound following viral infection at MOI of 1 PFU/cell measured at 72 hrs post infection by Western blot analysis. In kind it is functional, organism-based. The settings on record: strain Towne. In outline:
(§3)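 HFFs infected with HCMV Towne (MOI 1), then treated with compound. Lysates taken at 72 hpi, equal protein loaded on 8–10% Tris-glycine SDS-PAGE and transferred to PVDF. Primary antibodies overnight at 4 °C, HRP secondary, chemiluminescent detection; β-actin as loading control.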
On the technique in general: In western blotting, separated proteins are transferred to a membrane and probed.

The next data set deals with Human gammaherpesvirus 4. Nature of the data set: Antiviral activity against EBV infected in human AKATA cells assessed as reduction in IgG-induced lytic virus replication measured at 48 hrs post-lytic induction by qRT-PCR analysis. In kind it is functional, organism-based.
Data set [7] relates to Human betaherpesvirus 5. Nature of the data set: Antiviral activity against GCV-resistant HCMV Towne infected in human HFF cells assessed as reduction in plaque formation treated with compound following viral infection and incubated for 8 to 10 days by crystal violet staining based assay. In kind it is functional, organism-based. The settings on record: Human betaherpesvirus 5, strain Towne.

The subject of the next data set is Human alphaherpesvirus 1. Nature of the data set: Antiviral activity against HSV 1 infected in African green monkey Vero cells assessed as reduction in plaque formation incubated for 36 hrs by crystal violet staining based assay. The settings on record: vero. The format is functional, organism-based. In outline: (§4)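 Plaque reduction in Vero cells: virus adsorbed 60 min, then compound added in a carboxymethylcellulose overlay. Plaques counted after 36 h by crystal violet staining.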

Another data set deals with MEF. Nature of the data set: Cytotoxicity against mouse MEF cells assessed as reduction in cell viability at >=10 uM incubated for 72 hrs or 8 to 10 days by MTT assay. The format is cell-based. Put shortly: (§5)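 MTT assay on uninfected cells exposed to compound for 72 h or 8–10 days, matching the antiviral assay durations. MTT (5 mg/mL stock in PBS) added, then 2–3 h at 37 °C. Formazan absorbance read at 560 nm.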

Data set [8] deals with Human betaherpesvirus 5. Nature of the data set: Antiviral activity against HCMV TB40 infected in human HFF cells assessed as reduction in plaque formation treated with compound following viral infection at MOI of 100 PFU/wells measured at 10 days post-infection in presence of GCV by crystal violet staining based assay. The format is functional, organism-based. The settings on record: Human betaherpesvirus 5, TB40, HFF, 240 h. Put shortly: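 HFFs were infected at about 100 plaques/well and adsorbed for 90 min. They were then overlaid with DMEM containing 0.5% carboxymethylcellulose, 4% FBS and drugs, and incubated at 37 °C. A dose-response of each drug alone gave its EC₅₀. Combinations started at twice each EC₅₀, followed by two-fold serial dilutions. Plaques were counted after crystal violet staining. The Bliss coefficient is observed over expected fold inhibition (>1 synergy, <1 antagonism, =1 additive).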

Data set [9] has as its system Human betaherpesvirus 5. Nature of the data set: Inhibition of viral protein expression in HCMV Towne infected in human HFF cells assessed as reduction in IE1 expression at 1 to 10 uM treated with compound following viral infection at MOI of 1 PFU/cell measured at 72 hrs post infection by Western blot analysis. The format is functional, organism-based. The settings on record: strain Towne. Put shortly:
as §3

For data set [10], the system named is Human betaherpesvirus 5. Nature of the data set: Antiviral activity against HCMV Towne infected in human HFF cells assessed as reduction in viral DNA replication at 3 uM treated with compound following viral infection at MOI of 0.1 PFU/cell by US17 real time PCR analysis. The settings on record: strain Towne. The format is functional, organism-based. Put shortly: as §2

For data set [11], the system named is Human betaherpesvirus 5. Nature of the data set: Antiviral activity against HCMV Towne infected in human HFF cells assessed as reduction in plaque formation treated with compound following viral infection and incubated for 8 to 10 days by crystal violet staining based assay. The format is functional, organism-based. The settings on record: Human betaherpesvirus 5, strain Towne.

The test system of data set [12] is Human betaherpesvirus 5. Nature of the data set: Antiviral activity against pp28-luciferase harboring UL97 C607Y mutant expressing GCV-resistant HCMV Towne infected in human HFF cells assessed as reduction in viral replication at 0.5 to 3 uM treated with compound following viral infection at MOI of 0.1 PFU/cell and measured at 72 hrs post infection by luciferase reporter gene assay. In kind it is functional, organism-based. The settings on record: strain Towne. Put shortly:
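HFFs infected with GCV-resistant pp28-luciferase Towne (MOI 0.1), then treated with a compound dilution series. Luciferase, driven by the UL99 late promoter, read in cell lysates at 72 hpi. Data are mean ± SD of triplicates from a single experiment.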

The subject of another data set is Human alphaherpesvirus 2. Nature of the data set: Antiviral activity against HSV 2 infected in African green monkey Vero cells assessed as reduction in plaque formation incubated for 36 hrs by crystal violet staining based assay. In kind it is functional, organism-based. The settings on record: vero. In outline: as §4
Data set [13] concerns Human betaherpesvirus 5. Nature of the data set: Antiviral activity against HCMV TB40 infected in human HFF cells assessed as reduction in plaque formation at 0.5 to 3 uM treated with compound following viral infection at […] measured after 8 days by crystal violet staining analysis. The format is functional, organism-based. Put shortly:
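HFFs (2 × 10⁵/well) infected with HCMV TB40 at about 100 plaques/well for 90 min. Inoculum removed, then DMEM with 0.5% CMC, 4% FBS and compound added. Incubated at 37 °C; plaques stained with crystal violet and counted at 8 dpi. Experiment repeated three times; one representative shown.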

The test system of data set [14] is Human betaherpesvirus 5. Nature of the data set: Antiviral activity against HCMV TB40 infected in human HFF cells assessed as reduction in plaque formation treated with compound following viral infection and incubated for 8 to 10 days by crystal violet staining based assay. The format is functional, organism-based. The settings on record: Human betaherpesvirus 5, TB40, HFF.

The subject of a further data set is HFF. Nature of the data set: Cytotoxicity against human HFF cells assessed as reduction in cell viability incubated for 72 hrs or 10 days by MTT assay. The format is cell-based. In outline:
as §5

The source made the active and inactive calls. The rule behind the calls is not given here. Where only a bound is given, the exact number is not on record here.

As for `CC(C)NC(=O)C1CCN(C(=O)c2cc3sccc3n2Cc2ccc(Cl)cc2)CC1`, the EC50 in the data set with Human betaherpesvirus 5 [1] is 3190 nM; in data set [3], 1000 nM; in the data set on Human gammaherpesvirus 4, “Not Active”; with Human betaherpesvirus 5 [7] it was 1400 nM; in the data set with Human alphaherpesvirus 1 it was “Not Active”; with Human betaherpesvirus 5 [8], 1510 nM. The EC50 with Human betaherpesvirus 5 [11] is 4610 nM; with Human alphaherpesvirus 2 it was “Not Active”; with Human betaherpesvirus 5 [14], 1180 nM. The result in the data set on Human betaherpesvirus 5 [2] was inactive. For the same compound, the result in the data set on Human betaherpesvirus 5 [4], with Human betaherpesvirus 5 [5], with Human betaherpesvirus 5 [10], with Human betaherpesvirus 5 [12] and in the data set on Human betaherpesvirus 5 [13] was Active. Besides, the inhibition entry with Human betaherpesvirus 5 [6] and in the data set with Human betaherpesvirus 5 [9] was “Active” each time. Also, the Activity entry in the data set with MEF was “Toxic”. The 50% cytotoxic concentration (CC50) with HFF was > 200000 nM.
